Data published in ChEMBL document CHEMBL3351994, “Synthesis and biological evaluation of novel millepachine derivatives as a new class of tubulin polymerization inhibitors” (J Med Chem, 2014).

Assays:
A-375 = experiment: Antiproliferative activity against human A375 cells assessed as inhibition of cell proliferation after 48 hrs by MTT assay; type: functional, cell-based; details: A-375, 48 h
How it was run: (§1)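 Cells grown at 37 °C in humidified 5% CO2. K562, C26 and HCT lines in RPMI-1640; other lines in DMEM; both media with 10% FBS, penicillin and streptomycin. 1000 cells/well seeded, incubated overnight, then compound at various doses for 48 h. MTT added for 4 h, formazan dissolved in DMSO, absorbance read at 590 nm. IC50 from dose–response curves, mean ± SEM of at least three independent experiments.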

HepG2 = experiment: Antiproliferative activity against human HepG2 cells assessed as inhibition of cell proliferation after 48 hrs by MTT assay; type: functional, cell-based; how it was run: as §1
K562 = experiment: Antiproliferative activity against human K562 cells assessed as inhibition of cell proliferation after 48 hrs by MTT assay; type: functional, cell-based; details: K562, 48 h; how it was run: as §1
[1] = Solubility in PBS solution by nephelometry; type: physicochemical
How it was run: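 Maximum soluble concentration in PBS, determined by nephelometry.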

AGS = experiment: Antiproliferative activity against human AGS cells assessed as inhibition of cell proliferation after 48 hrs by MTT assay; type: functional, cell-based; how it was run: as §1
[2] = Antiproliferative activity against human ES2 cells assessed as inhibition of cell proliferation after 48 hrs by MTT assay; type: functional, cell-based; details: ES-2, 48 h
MCF7 = experiment: Antiproliferative activity against human MCF7 cells assessed as inhibition of cell proliferation after 48 hrs by MTT assay; type: functional, cell-based; details: MCF7, 48 h; how it was run: as §1
NCI-H358 = experiment: Antiproliferative activity against human NCI-H358 cells assessed as inhibition of cell proliferation after 48 hrs by MTT assay; type: functional, cell-based; details: NCI-H358, 48 h; how it was run: as §1
[3] = Antiproliferative activity against mouse C26 cells assessed as inhibition of cell proliferation after 48 hrs by MTT assay; type: functional, cell-based; details: C26, 48 h; how it was run: as §1
U-251 = experiment: Antiproliferative activity against human U251 cells assessed as inhibition of cell proliferation after 48 hrs by MTT assay; type: functional, cell-based; details: U-251, 48 h; how it was run: as §1
[4] = Antiproliferative activity against human HCT116 cells assessed as inhibition of cell proliferation after 48 hrs by MTT assay; type: functional, cell-based; details: HCT-116, 48 h
[5] = Antiproliferative activity against human HCT15 cells assessed as inhibition of cell proliferation after 48 hrs by MTT assay; type: functional, cell-based; details: HCT-15, 48 h; how it was run: as §1
[6] = Antiproliferative activity against human DLD1 cells assessed as inhibition of cell proliferation after 48 hrs by MTT assay; type: functional, cell-based; details: DLD-1, 48 h; how it was run: as §1
[7] = Antiproliferative activity against human A2780S cells assessed as inhibition of cell proliferation after 48 hrs by MTT assay; type: functional, cell-based; details: A2780, 48 h
How it was run: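 Cells grown in DMEM with 10% FBS, penicillin/streptomycin at 37 °C, 5% CO2. 1000 cells/well seeded, incubated overnight, then exposed to various doses for 48 h. MTT added for 4 h, formazan dissolved in DMSO, absorbance read at 590 nm. IC50 = concentration inhibiting proliferation by 50%, mean ± SEM of dose–response curves from at least three independent experiments.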

[8] = Toxicity in iv dosed BALB/c mouse; type: organism-based; details: in vivo
How it was run: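 Maximum tolerated dose in BALB/c mice (SPF, 18−22 g, 6−8 weeks, half female and half male). Graded doses given intravenously, n = 4 per dose. Survival and adverse effects recorded every other day after dosing. MTD defined as the largest dose given before one death occurs.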

Row | SMILES | IC50 (A-375) [nM] | IC50 (HepG2; Homo sapiens, HepG2, 48 h) [nM] | IC50 (K562) [nM] | also measured
1 | CCC(=O)Nc1cc(/C=C/C(=O)c2ccc(OC)c3c2OC(C)(C)C=C3)ccc1OC | 920 | 910 | 800 | –
2 | COc1ccc(/C=C/C(=O)c2ccc(OC)c3c2OC(C)(C)C=C3)cc1N.O=C(O)C(O)C(O)C(=O)O | – | 11 | – | solubility kinetic [1]: 52 µg/mL
3 | COc1ccc(/C=C/C(=O)c2ccc(OC)c3c2OC(C)(C)C=C3)cc1NC(N)=O | 1990 | 1640 | 1540 | –
4 | CCN(CC)c1cc(/C=C/C(=O)c2ccc(OC)c3c2OC(C)(C)C=C3)ccc1OC | > 2000 | > 2000 | > 2000 | –
5 | COc1ccc(/C=C/C(=O)c2ccc(OC)c3c2OC(C)(C)C=C3)cc1N(Cc1ccccc1)Cc1ccccc1 | > 2000 | > 2000 | 114 | –
6 | COc1ccc(/C=C/C(=O)c2ccc(OC)c3c2OC(C)(C)C=C3)cc1NC(C)=O | 430 | 570 | 700 | –
7 | COc1ccc(/C=C/C(=O)c2ccc(OC)c3c2OC(C)(C)C=C3)cc1N.O=C(O)/C=C\C(=O)O | – | – | – | IC50 (HepG2; hepg2): 12 nM; solubility kinetic [1]: 47 µg/mL
8 | COc1ccc(/C=C/C(=O)c2ccc(OC)c3c2OC(C)(C)C=C3)cc1NS(C)(=O)=O | 1800 | 2000 | 1770 | –
9 | COc1ccc(/C=C/C(=O)c2ccc(OC)c3c2OC(C)(C)C=C3)cc1NS(=O)(=O)C1CC1 | 1870 | 1960 | 1580 | –
10 | COc1cc2c(c(OC)c1OC)-c1ccc(OC)c(=O)cc1[C@@H](NC(C)=O)CC2 [COLCHICINE] | 12 | 42 | 16 | IC50 (AGS): 9 nM; IC50 [2]: 18 nM; IC50 (MCF7): 58 nM; IC50 (NCI-H358): 4 nM; IC50 [3]: 344 nM; IC50 (U-251): 20 nM; IC50 [4]: 15 nM; IC50 [5]: 16 nM; IC50 [6]: 11 nM; IC50 [7]: 4 nM
11 | COc1ccc(/C=C/C(=O)c2ccc(OC)c3c2OC(C)(C)C=C3)cc1N.O=S(=O)(O)O | – | – | – | solubility kinetic [1]: 58 µg/mL; MTD [8]: 200 mg/kg
12 | COc1ccc(/C=C/C(=O)c2ccc(OC)c3c2OC(C)(C)C=C3)cc1NC(=O)C(C)C | 530 | 830 | 570 | –
13 | COc1ccc(/C=C/C(=O)c2ccc(OC)c3c2OC(C)(C)C=C3)cc1NC(=O)Cc1cccc(C(F)(F)F)c1 | > 2000 | > 2000 | > 2000 | –
14 | COc1ccc(/C=C/C(=O)c2ccc(OC)c3c2OC(C)(C)C=C3)cc1NCCN1CCOCC1 | > 2000 | > 2000 | > 2000 | –
